Results taken from article PMC5224883 (Chemistry (Weinheim an der Bergstrasse, Germany), 2016).
pIC50: −log10 of the molar value.

Experiments:
CXCR4 = CXCR4 (Homo sapiens, UniProt P61073); test: Chemokine-induced calcium signalling assay; format: cell-based; conditions: read-out: Ca^2+ flux IC50 CXCR4; CXCR4-positive U87 cell line, CXCL12 (SDF-1) induced Ca^2+ signalling, triplicate average
[1] = Cyclic voltammetry of copper acetate complexes; format: physicochemical; conditions: 1 mM in acetonitrile, 0.1 M TBAPF6, 200 mV/s, vs SHE
Outline: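 Working electrode was a Pt button, with a Pt-wire counter electrode and an Ag-wire pseudo-reference electrode. Tests were run under N2. Potentials were referenced to SHE using ferrocene as an internal standard (+0.400 V versus SHE). Samples were Cu2+ acetate complexes.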

Chain of CXCR4 (P61073 whole entry): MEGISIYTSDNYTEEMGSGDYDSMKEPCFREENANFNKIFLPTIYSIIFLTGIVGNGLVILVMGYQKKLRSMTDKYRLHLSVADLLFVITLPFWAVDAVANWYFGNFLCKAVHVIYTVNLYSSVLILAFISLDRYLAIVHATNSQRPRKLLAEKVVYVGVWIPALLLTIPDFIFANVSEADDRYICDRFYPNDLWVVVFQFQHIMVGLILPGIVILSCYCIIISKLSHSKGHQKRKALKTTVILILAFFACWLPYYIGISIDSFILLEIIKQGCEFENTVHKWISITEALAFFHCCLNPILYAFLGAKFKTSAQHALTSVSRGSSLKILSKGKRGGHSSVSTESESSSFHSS

With `CC(=O)[O-].[Cu+2].c1ccc(CN2CCCN3CCN(CCCN(Cc4ccccc4)CC3)CC2)cc1` [[Cu5(OAc)]^+] the pIC50 (CXCR4) was 6.81, the “Eox (Cu^2+/3+)” value [1] was “+1.516 V” and the “Ered (Cu^2+/+)” value [1] was −0.641 V. The “Eox (^Cu+/2+)” value ([1]; return oxidation) was −0.156 V.
